# Source: ChEMBL document CHEMBL2331327, “Bioactive abietane and ent-kaurane diterpenoids from Isodon tenuifolius” (J Nat Prod, 2013)
# Residues, ends and D or L forms follow the SMILES beside them. *: point of attachment. Cbz = O=C(OCc1ccccc1)*
# How the values were obtained:
# RAW264.7 [1] = assay: Cytotoxicity against mouse RAW264.7 cells assessed as inhibition of cell viability after 18 hrs by MTS assay; assay type: cell-based; conditions: raw264.7, 18 h
# How it was run: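 RAW264.7 cells seeded at 2 × 10^5 cells/well and preincubated 24 h, then exposed to compounds (DMSO solutions) at given concentrations for 18 h. MTS added for 4 h and absorbance read at 490 nm. Viability expressed relative to untreated cells as 100%.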
# RAW264.7 [2] = assay: Inhibition of nitric oxide production in LPS-stimulated mouse RAW264.7 cells measured after 18 hrs by Griess reagent based multilabel plate reader analysis; assay type: functional, cell-based; conditions: RAW264.7, 18 h
# How it was run: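 RAW264.7 macrophages in RPMI 1640 with 10% FBS at 2 × 10^5 cells/well, preincubated 24 h at 37 °C, 5% CO2. Then 18 h with 1 μg/mL LPS plus serial dilutions of compound (DMSO stock diluted in medium; top concentration 25 μM). Supernatant mixed 1:1 with Griess reagent, 5 min, absorbance at 570 nm, in triplicate. MG-132 as positive control.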
# SW480 = assay: Cytotoxicity against human SW480 cells assessed as inhibition of cell viability after 48 hrs by MTT assay; assay type: functional, cell-based; conditions: SW480, 48 h
# How it was run: (§1)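 Cells grown in RPMI-1640 or DMEM with 10% FBS, 37 °C, 5% CO2. Adherent lines seeded at 1 × 10^5 cells/mL and allowed 12 h to attach; suspension cells seeded just before dosing. Compounds tested at various concentrations in triplicate for 48 h; cisplatin and paclitaxel as positive controls. MTT added for 4 h at 37 °C, then lysis in 20% SDS−50% DMF and OD read at 595 nm. IC50 by Reed and Muench method.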
# MCF7 = assay: Cytotoxicity against human MCF7 cells assessed as inhibition of cell viability after 48 hrs by MTT assay; assay type: functional, cell-based; conditions: MCF7, 48 h; how it was run: as §1
# A549 = assay: Cytotoxicity against human A549 cells assessed as inhibition of cell viability after 48 hrs by MTT assay; assay type: functional, cell-based; conditions: A549, 48 h; how it was run: as §1
# HL-60 = assay: Cytotoxicity against human HL60 cells assessed as inhibition of cell viability after 48 hrs by MTT assay; assay type: functional, cell-based; conditions: HL-60, 48 h; how it was run: as §1
# SMMC-7721 = assay: Cytotoxicity against human SMMC7721 cells assessed as inhibition of cell viability after 48 hrs by MTT assay; assay type: functional, cell-based; conditions: SMMC-7721, 48 h; how it was run: as §1
SMILES,IC50 (RAW264.7 [2]) [µM],Activity (RAW264.7 [1]),IC50 (SW480) [µM],IC50 (MCF7) [µM],IC50 (A549) [µM],IC50 (HL-60) [µM],IC50 (SMMC-7721) [µM]
C=C1C(=O)[C@]23C[C@H]1C[C@H](OC(C)=O)[C@H]2[C@]1(C)[C@@H](OC(C)=O)C[C@H](O)C(C)(C)[C@H]1C[C@@H]3OC(C)=O [ADENANTHIN C],3.8,Non-toxic,5.1,4.8,> 10,1.8,3.2
C=C1[C@@H]2C[C@H](O)[C@H]3[C@@]4(C)[C@H](C[C@H](OC(C)=O)[C@]3(C2)[C@@H]1O)C(C)(C)[C@@H](OC(C)=O)C[C@@H]4O [ADENANTHIN E],> 25,Non-toxic,> 10,> 10,> 10,> 10,> 10
C=C1[C@@H]2C[C@H](OC(C)=O)[C@H]3[C@]4(C)[C@@H](OC(C)=O)C[C@H](O)C(C)(C)[C@H]4C(=O)[C@H](OC(C)=O)[C@]3(C2)[C@@H]1O [ADENANTHIN J],> 25,Non-toxic,> 10,> 10,> 10,> 10,> 10
C=C1C(=O)[C@@]23CC(=O)[C@@H]4C(C)(C)[C@@H](OC(C)=O)C[C@H](O)[C@@]4(C)[C@@H]2[C@@H](O)C[C@@H]1C3 [INFLEXARABDONIN E],5.7,Non-toxic,4.6,4.8,6.8,1.7,2.2
CC(C)c1cc2c3c(c1)[C@H](O)C[C@H]1[C@](C)(CO)CC[C@H](O2)[C@]31C [ISOABIETENIN A],> 25,Non-toxic,> 10,> 10,> 10,> 10,> 10
CC(C)[C@@]1(O)CC(=O)C2=C(C1)[C@H](O)C[C@H]1[C@](C)(CO)CCC[C@]21C [ISOABIETENIN B],> 25,Non-toxic,> 10,> 10,> 10,> 10,> 10
C=C(C=O)[C@H]1C[C@@H](OC(C)=O)[C@H]2[C@@](O)(C1)[C@H](OC(C)=O)C(=O)[C@H]1C(C)(C)[C@H](O)C[C@@H](OC(C)=O)[C@@]12C [ISOABIETENIN C],10.8,Non-toxic,> 10,> 10,> 10,4.7,> 10
CC(C)C[C@@H](C=O)NC(=O)[C@H](CC(C)C)NC(=O)[C@H](CC(C)C)NC(=O)OCc1ccccc1 [MG-132] (Cbz-Leu-Leu-Leu-aldehyde),0.15,,,,,,
CC(=O)O[C@H]1C(=O)[C@@]2(C)[C@H]([C@H](OC(=O)c3ccccc3)[C@]3(O)C[C@H](OC(=O)[C@H](O)[C@@H](NC(=O)c4ccccc4)c4ccccc4)C(C)=C1C3(C)C)[C@]1(OC(C)=O)CO[C@@H]1C[C@@H]2O [PACLITAXEL],,,0.15,< 0.008,< 0.008,< 0.008,< 0.008
C=C1C(=O)[C@@]23CC[C@@H]4C(C)(C)[C@H](O)CC[C@@]4(C)[C@@H]2[C@@H](O)C[C@@H]1C3 [TENUIFOLIN A],6.9,Non-toxic,> 10,> 10,> 10,4.7,7.4
C=C1[C@@H]2C[C@H](O)[C@H]3[C@]4(C)CC[C@H](O)C(C)(C)[C@H]4CC[C@]3(C2)[C@@H]1O [TENUIFOLIN B],> 25,Non-toxic,> 10,> 10,> 10,> 10,> 10
C=C1[C@@H]2C[C@H](OC(C)=O)[C@@H]3[C@](C2)(C(=O)C[C@@H]2C(C)(C)[C@@H](O)C[C@H](OC(C)=O)[C@]23C)[C@@H]1OC(C)=O [TENUIFOLIN C],> 25,Non-toxic,> 10,> 10,> 10,> 10,> 10

# The next lines start with results.
IC50 (RAW264.7 [2]) [µM],SMILES,Activity (RAW264.7 [1]),IC50 (SW480) [µM],IC50 (MCF7) [µM],IC50 (A549) [µM],IC50 (HL-60) [µM],IC50 (SMMC-7721) [µM]
> 25,C=C1[C@@H]2C[C@H](OC(C)=O)[C@H]3[C@]4(C)[C@@H](OC(C)=O)C[C@H](O)C(C)(C)[C@H]4C[C@H](O)[C@]3(C2)[C@@H]1O [TENUIFOLIN D],Non-toxic,> 10,> 10,> 10,> 10,> 10
> 25,C=C1[C@@H]2C[C@H](O)[C@H]3[C@]4(C)CC[C@H](O)C(C)(C)[C@H]4C(=O)C[C@]3(C2)[C@@H]1O [TENUIFOLIN E],Non-toxic,> 10,> 10,> 10,> 10,> 10
> 25,C=C1[C@@H]2C[C@H](O)[C@@H]3[C@@](CC(=O)[C@@H]4C(C)(C)[C@@H](O)C[C@H](OC(C)=O)[C@]43C)(C2)[C@@H]1O [TENUIFOLIN F],Non-toxic,> 10,> 10,> 10,> 10,> 10
> 25,C=C1[C@@H]2C[C@H](OC(C)=O)[C@@H]3[C@@](CC(=O)[C@@H]4C(C)(C)[C@@H](O)C[C@H](O)[C@]43C)(C2)[C@@H]1O [TENUIFOLIN G],Non-toxic,> 10,> 10,> 10,> 10,> 10
> 25,C=C1[C@@H]2CC(=O)[C@@H]3[C@@](CC(=O)[C@@H]4C(C)(C)[C@@H](O)C[C@H](OC(C)=O)[C@]43C)(C2)[C@@H]1O [TENUIFOLIN H],Non-toxic,> 10,> 10,> 10,> 10,> 10
5.8,C=C1C(=O)[C@@]23CC(=O)[C@@H]4C(C)(C)[C@@H](O)C[C@H](O)[C@@]4(C)[C@@H]2[C@@H](OC(C)=O)C[C@@H]1C3 [TENUIFOLIN I],Non-toxic,4.3,3,4.5,0.8,1.9
8.8,C=C1C(=O)[C@@]23CC(=O)[C@@H]4C(C)(C)[C@@H](OC(C)=O)CC[C@@]4(C)[C@@H]2[C@@H](O)[C@H](O)[C@@H]1C3 [TENUIFOLIN J],Non-toxic,> 10,> 10,> 10,3.8,6.3
> 25,COC[C@@H]1C(=O)[C@]23C[C@H]1C[C@H](OC(C)=O)[C@H]2[C@@]1(C)[C@H](C(=O)[C@@H]3O)C(C)(C)[C@@H](O)C[C@@H]1O [TENUIFOLIN L],Non-toxic,> 10,> 10,> 10,> 10,> 10
> 25,COC[C@H]1C(=O)[C@]23C[C@H]1C[C@H](OC(C)=O)[C@H]2[C@]1(C)[C@@H](OC(C)=O)C[C@H](O)C(C)(C)[C@H]1C(=O)[C@@H]3O [TENUIFOLIN M],Non-toxic,> 10,> 10,> 10,4.4,> 10
